Data set [1] concerns the target ATP-dependent translocase ABCB1 (Homo sapiens, UniProt P08183). Put plainly: Activity at P-glycoprotein (unknown origin).
The nature of data set [2]: Clearance in CD rat at 3 mg/kg, iv. The class given is ADME, organism-based. The arrangement: dose 3 mg/kg, route intravenous. Conditions: in vivo. The procedure, abridged: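 Single-dose PK: female athymic nude mice (10 mg/kg), female CD rats and male beagle dogs (3 mg/kg), male cynomolgus monkeys (3 mg/kg), given iv and by oral gavage. Solution in EPW (5% ethanol/45% PEG400/water), with 1:2 HCl (m/m) for mouse, rat and dog and 1:1.5 HCl (m/m) for monkey. Plasma levels followed over 24 h.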

A short description of data set [3]: Volume of distribution at steady state in Beagle dog at 3 mg/kg, iv. It is filed as ADME, organism-based, Canis lupus familiaris. Also noted: dose 3 mg/kg, route intravenous. To be noted: in vivo, read-out: Vdss.
Data set [4] has as its system Mus musculus. Put plainly: In vivo inhibition of mTORC2-mediated phosphorylation of AKT at serine 473 in human MCF7 cells xenografted into athymic nude mouse at 100 mg/kg, po after 4 hrs by Western blotting analysis relative to control. Conditions: MCF7, 4 h. The class given is functional. The procedure, abridged:
(§1)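 MCF-7 cells (DMEM, 10% FBS) were implanted subcutaneously at 5 × 10^6 cells in 50% cold HBSS/50% growth-factor-reduced matrigel into the hindflank of 5−8 week old female nude mice. At tumor size 40−150 mg, mice received a single oral dose of 100 mg/kg. Tumor lysates were pooled per group. Phospho-AKT (S473, T308), p70S6K (T389), S6 (S240/244) and 4E-BP1 (T37/46) were measured by Western blot normalized to α-tubulin.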
Background: A xenograft is tissue or cells of one species grown in another, often human tumour cells in immunodeficient mice.

For data set [5], the system named is Mus musculus. Put plainly: In vivo inhibition of mTORC1-mediated phosphorylation of 4EBP1 at ([…]) in human PC3 cells xenografted into athymic nude mouse at 100 mg/kg, po after 1 hr by Western blotting analysis relative to control. It is filed as functional. To be noted: PC-3, 1 h. In outline:
(§2)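 PC-3 cells grown in DMEM with 20% FBS were implanted subcutaneously at 3 × 10^6 cells in ice-cold HBSS into the hindflank of 5−8 week old male nude mice. At tumor size 200−500 mg, mice received a single oral dose of 100 mg/kg. Plasma and tumors were collected at 1, 4, 8, 16, 24 and 32 h. Tumor lysates from each group (n = 5) were pooled. Phospho-proteins were quantified by Western blot and normalized to α-tubulin.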

Data set [6] concerns Mus musculus. Put plainly: In vivo inhibition of mTORC2-mediated phosphorylation of AKT at serine 473 in human MCF7 cells xenografted into athymic nude mouse at 100 mg/kg, po after 24 hrs by Western blotting analysis relative to control. The class given is functional. To be noted: MCF7, 24 h. In outline:
as §1

The target of data set [7] is Platelet-derived growth factor receptor beta (Homo sapiens, UniProt P09619). Put plainly: Inhibition of PDGFRbeta (unknown origin).
Chain of Platelet-derived growth factor receptor beta (P09619 whole entry): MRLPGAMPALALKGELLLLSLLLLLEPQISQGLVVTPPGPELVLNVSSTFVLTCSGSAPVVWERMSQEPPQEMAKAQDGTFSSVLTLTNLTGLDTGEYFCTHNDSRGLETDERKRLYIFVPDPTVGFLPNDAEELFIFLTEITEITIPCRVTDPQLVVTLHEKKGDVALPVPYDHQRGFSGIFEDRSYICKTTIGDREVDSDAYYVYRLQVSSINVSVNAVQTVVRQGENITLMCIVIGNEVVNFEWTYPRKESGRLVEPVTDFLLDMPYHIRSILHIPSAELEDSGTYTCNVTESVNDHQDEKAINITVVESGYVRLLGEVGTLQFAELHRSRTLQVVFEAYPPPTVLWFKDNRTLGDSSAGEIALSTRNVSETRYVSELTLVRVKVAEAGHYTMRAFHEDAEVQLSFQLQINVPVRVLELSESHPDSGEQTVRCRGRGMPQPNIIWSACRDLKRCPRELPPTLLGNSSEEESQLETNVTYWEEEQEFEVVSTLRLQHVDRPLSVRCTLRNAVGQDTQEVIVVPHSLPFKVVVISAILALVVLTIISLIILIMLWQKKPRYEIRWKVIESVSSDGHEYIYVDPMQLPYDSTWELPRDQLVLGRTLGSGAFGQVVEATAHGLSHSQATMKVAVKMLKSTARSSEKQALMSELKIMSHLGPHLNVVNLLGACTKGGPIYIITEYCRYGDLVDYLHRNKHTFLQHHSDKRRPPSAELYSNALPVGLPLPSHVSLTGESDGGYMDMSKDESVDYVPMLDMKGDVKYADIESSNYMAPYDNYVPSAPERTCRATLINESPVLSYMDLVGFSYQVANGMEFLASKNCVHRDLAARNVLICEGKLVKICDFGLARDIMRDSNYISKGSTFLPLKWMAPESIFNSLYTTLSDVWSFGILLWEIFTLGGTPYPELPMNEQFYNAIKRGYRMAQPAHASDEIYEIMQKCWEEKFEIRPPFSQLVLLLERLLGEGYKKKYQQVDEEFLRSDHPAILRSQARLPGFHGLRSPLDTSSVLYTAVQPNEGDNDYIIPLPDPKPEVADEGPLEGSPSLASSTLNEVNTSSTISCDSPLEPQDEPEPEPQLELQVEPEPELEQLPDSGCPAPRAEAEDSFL
Data set [8] concerns Plasma. Put plainly: Plasma concentration in athymic mouse plasma xenografted with human PC3 cells at 100 mg/kg, po after 24 hrs. The class given is ADME, organism-based, PC-3. The arrangement: dose 100 mg/kg, route oral. Conditions: in vivo, BLD = below limit of detection.
The target of data set [9] is T1, Cytochrome P450 2C8 (Homo sapiens, UniProt P10632).
T1 sequence (P10632 whole entry): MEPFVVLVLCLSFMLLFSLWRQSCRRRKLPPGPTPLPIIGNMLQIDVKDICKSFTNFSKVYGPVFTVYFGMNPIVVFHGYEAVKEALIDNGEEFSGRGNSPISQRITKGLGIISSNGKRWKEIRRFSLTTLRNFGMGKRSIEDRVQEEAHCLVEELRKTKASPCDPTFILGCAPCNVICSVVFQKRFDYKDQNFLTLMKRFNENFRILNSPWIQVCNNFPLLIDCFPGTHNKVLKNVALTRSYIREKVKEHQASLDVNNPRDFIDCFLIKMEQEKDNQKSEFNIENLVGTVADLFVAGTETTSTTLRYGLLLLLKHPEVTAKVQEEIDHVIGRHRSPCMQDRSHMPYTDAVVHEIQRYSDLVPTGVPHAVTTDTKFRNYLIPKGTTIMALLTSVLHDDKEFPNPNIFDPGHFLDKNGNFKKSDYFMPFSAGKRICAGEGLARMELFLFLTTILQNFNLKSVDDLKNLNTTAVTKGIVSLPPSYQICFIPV
Put plainly: Inhibition of CYP2C8 (unknown origin). It is filed as ADME.

The target in data set [10] is Ribosomal protein S6 kinase beta-1 (Homo sapiens, UniProt P23443). Put plainly: Inhibition of p70S6K (unknown origin).
Chain of Ribosomal protein S6 kinase beta-1 (P23443 whole entry): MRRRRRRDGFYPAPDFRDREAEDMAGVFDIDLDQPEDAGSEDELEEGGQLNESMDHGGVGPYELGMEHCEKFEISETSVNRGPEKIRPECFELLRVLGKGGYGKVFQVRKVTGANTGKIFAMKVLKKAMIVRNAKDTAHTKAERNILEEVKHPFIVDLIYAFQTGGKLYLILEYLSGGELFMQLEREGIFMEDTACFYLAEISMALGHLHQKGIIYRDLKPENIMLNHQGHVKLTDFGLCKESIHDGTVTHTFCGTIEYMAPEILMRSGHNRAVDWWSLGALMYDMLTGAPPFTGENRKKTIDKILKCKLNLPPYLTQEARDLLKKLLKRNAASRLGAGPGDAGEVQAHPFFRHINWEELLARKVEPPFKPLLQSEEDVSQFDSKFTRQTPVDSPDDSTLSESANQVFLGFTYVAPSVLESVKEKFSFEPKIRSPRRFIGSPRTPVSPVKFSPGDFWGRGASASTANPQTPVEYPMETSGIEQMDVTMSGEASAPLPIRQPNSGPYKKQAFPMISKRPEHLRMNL
The target of data set [11] is CDK3/cyclin E (Homo sapiens, UniProt O96020+P24864+Q00526). Put plainly: Inhibition of CDK3/Cyclin E (unknown origin). It is filed as protein-complex assay.
Data set [12] has as its target RAF proto-oncogene serine/threonine-protein kinase (Homo sapiens, UniProt P04049). Put plainly: Inhibition of cRAF (unknown origin).
Data set [13] is described as follows: Tmax in cynomolgus monkey at 3 mg/kg, po. The class given is ADME, organism-based, Macaca fascicularis. The arrangement: dose 3 mg/kg, route oral. Conditions: in vivo.
Data set [14] addresses Heat shock protein HSP 90-beta (Homo sapiens, UniProt P08238). Put plainly: Inhibition of HSP90 (unknown origin).
Data set [15] can be described thus: Drug uptake in tumor of athymic mouse xenografted with human PC3 cells at 100 mg/kg, po after 16hrs. The class given is ADME, organism-based, Neoplasm, PC-3. Also noted: dose 100 mg/kg, route oral. Conditions: read-out: Drug uptake. The procedure, abridged:
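PC-3 cells (3 × 10⁶, passages 10–14, in ice-cold HBSS) were implanted sc in 5–8 week old male nude mice. Tumors of 200–500 mg received a single oral 100 mg/kg dose. Plasma and tumor were collected at 1, 4, 8, 16, 24 and 32 h and homogenized in buffer. Lysates were pooled per group (n = 5), and phospho-proteins were measured by Western blot normalized to α-tubulin.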

The target in data set [16] is Receptor tyrosine-protein kinase erbB-2 (Homo sapiens, UniProt P04626). Put plainly: Inhibition of ERBB2 (unknown origin). In outline: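 Part of a 141-protein-kinase selectivity panel run either in house or by an outside contract lab. IC50 is reported as the average of at least two determinations.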
Chain of Receptor tyrosine-protein kinase erbB-2 (P04626 whole entry): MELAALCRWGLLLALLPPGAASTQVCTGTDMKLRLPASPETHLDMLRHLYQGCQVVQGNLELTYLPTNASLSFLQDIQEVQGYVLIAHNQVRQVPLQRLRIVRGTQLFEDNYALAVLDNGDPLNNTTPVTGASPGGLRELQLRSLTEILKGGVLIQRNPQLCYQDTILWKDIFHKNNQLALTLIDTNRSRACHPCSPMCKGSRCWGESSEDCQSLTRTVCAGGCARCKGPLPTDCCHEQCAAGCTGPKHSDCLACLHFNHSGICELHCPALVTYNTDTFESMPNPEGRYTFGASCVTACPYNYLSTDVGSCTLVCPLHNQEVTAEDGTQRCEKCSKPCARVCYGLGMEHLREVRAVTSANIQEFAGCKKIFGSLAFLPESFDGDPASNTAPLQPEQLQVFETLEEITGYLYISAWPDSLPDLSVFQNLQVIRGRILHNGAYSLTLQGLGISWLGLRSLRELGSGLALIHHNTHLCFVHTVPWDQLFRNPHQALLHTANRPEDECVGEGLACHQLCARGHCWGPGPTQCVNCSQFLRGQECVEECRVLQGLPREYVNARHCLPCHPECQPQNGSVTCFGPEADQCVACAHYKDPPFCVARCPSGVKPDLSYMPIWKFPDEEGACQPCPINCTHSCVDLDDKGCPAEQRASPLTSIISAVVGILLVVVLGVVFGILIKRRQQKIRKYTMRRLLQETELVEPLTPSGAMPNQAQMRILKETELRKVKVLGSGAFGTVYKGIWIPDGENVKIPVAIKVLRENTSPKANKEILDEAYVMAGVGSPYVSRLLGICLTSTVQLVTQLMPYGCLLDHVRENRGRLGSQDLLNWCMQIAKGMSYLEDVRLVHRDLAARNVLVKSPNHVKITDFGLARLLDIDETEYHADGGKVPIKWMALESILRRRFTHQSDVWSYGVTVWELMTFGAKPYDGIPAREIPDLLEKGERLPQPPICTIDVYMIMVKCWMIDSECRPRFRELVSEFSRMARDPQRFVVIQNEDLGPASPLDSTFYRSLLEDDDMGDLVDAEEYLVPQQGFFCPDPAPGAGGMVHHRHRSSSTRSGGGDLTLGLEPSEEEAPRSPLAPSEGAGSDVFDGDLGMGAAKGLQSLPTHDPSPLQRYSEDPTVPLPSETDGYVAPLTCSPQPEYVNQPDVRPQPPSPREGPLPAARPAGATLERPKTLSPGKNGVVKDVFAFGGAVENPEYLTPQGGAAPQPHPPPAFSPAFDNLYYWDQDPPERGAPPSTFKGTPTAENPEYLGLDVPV
Data set [17] deals with Mus musculus. Put plainly: In vivo inhibition of mTORC2-mediated phosphorylation of AKT at serine 473 in human PC3 cells xenografted into athymic nude mouse at 100 mg/kg, po after 8 hrs by Western blotting analysis relative to control. It is filed as functional. Conditions: PC-3, 8 h. The procedure, abridged: as §2
Data set [18] has as its system Mus musculus. Put plainly: In vivo inhibition of mTORC1-mediated phosphorylation of p70S6K at […] in human PC3 cells xenografted into athymic nude mouse at 100 mg/kg, po after 24 hrs by Western blotting analysis relative to control. It is filed as functional. Conditions: PC-3, 24 h. In outline:
as §2

For data set [19], the system named is Mus musculus. Put plainly: In vivo inhibition of mTORC1-mediated phosphorylation of pS6 at (serine 240/244) in human PC3 cells xenografted into athymic nude mouse at 100 mg/kg, po after 32 hrs by Western blotting analysis relative to control. It is filed as functional. To be noted: PC-3, 32 h. The procedure, abridged:
as §2

This is an account of results in ChEMBL document CHEMBL2331117 (J Med Chem, 2013).

Chain of ATP-dependent translocase ABCB1 (P08183 whole entry): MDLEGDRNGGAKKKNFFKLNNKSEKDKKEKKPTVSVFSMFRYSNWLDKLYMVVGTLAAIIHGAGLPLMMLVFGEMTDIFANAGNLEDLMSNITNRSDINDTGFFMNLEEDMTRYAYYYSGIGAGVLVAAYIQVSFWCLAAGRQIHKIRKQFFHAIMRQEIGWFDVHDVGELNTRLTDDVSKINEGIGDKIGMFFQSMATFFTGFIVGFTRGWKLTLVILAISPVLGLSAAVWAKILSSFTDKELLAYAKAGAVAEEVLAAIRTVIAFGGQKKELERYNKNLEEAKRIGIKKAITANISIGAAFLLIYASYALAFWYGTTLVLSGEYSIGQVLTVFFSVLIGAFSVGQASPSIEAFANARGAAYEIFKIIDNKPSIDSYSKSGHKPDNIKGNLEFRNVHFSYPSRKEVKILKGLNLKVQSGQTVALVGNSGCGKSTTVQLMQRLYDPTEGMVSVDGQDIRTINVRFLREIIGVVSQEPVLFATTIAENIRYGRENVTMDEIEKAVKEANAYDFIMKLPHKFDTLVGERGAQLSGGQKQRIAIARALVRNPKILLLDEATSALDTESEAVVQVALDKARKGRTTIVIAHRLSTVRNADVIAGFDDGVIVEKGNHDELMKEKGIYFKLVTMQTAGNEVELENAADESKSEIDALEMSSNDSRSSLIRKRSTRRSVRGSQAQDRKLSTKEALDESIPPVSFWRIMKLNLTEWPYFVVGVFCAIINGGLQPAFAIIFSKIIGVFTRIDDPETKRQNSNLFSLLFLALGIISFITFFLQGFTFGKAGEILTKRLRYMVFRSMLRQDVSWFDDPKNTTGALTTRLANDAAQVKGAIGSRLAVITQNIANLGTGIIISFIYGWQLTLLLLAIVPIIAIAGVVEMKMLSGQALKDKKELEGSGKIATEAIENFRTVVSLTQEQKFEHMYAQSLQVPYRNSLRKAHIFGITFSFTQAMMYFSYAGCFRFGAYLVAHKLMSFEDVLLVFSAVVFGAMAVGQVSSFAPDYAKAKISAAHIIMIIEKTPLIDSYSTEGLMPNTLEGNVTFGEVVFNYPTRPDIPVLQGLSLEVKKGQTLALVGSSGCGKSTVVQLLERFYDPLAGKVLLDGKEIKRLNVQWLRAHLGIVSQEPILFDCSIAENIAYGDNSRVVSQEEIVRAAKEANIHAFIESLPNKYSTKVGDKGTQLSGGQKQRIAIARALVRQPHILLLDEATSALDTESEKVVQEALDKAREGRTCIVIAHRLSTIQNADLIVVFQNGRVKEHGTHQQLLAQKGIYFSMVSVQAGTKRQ
Chain of RAF proto-oncogene serine/threonine-protein kinase (P04049 whole entry): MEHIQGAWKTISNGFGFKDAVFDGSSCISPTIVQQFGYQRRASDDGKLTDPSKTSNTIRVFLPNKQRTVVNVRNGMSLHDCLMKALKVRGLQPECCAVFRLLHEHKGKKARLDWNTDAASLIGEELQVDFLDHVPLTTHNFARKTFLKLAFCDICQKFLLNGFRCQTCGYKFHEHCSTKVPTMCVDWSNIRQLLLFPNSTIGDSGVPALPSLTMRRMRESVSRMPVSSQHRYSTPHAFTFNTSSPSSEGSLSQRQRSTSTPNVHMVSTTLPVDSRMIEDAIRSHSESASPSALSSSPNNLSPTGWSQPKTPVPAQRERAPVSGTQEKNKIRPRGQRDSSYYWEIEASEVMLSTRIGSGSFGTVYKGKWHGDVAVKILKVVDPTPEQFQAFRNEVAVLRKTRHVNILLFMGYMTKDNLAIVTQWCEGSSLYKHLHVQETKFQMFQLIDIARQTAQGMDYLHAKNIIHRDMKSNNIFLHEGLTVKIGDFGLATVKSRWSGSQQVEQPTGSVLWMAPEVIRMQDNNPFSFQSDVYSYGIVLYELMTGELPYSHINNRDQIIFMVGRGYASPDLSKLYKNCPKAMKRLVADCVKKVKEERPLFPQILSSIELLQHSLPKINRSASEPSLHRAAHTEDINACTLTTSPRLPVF

`Cc1c(C(=O)N2CCOc3ccc(-c4ccc(N)nc4)cc3C2)ccc(S(C)(=O)=O)c1F` returned an Activity in data set [1] greater than 20 µM. Moreover, the clearance in data set [2] was 21.2 mL/min/kg. Moreover, the Vd in data set [3] was found to be 3.15 L/kg. The inhibition in vivo at 100 mg/kg in [4] is 87%; in [5], 94%; in [6], -49%; in data set [17], 83%; in [18] it was 11%; in data set [19] it was -20%. Also, the IC50 is greater than 3.5 µM in [7]; greater than 3.5 µM in data set [10]; greater than 10 µM in [11]; greater than 3.5 µM in data set [12]; greater than 3.5 µM in data set [14]; greater than 3.5 µM in data set [16]. Moreover, the Cp entry in data set [8] was “BLD”. Moreover, the INH in data set [9] was greater than 20 µM. For the same compound, in data set [13], the Tmax was determined as 2 h. For the same compound, the concentration at 16 h in [15] amounted to 7.34 µM.

A word on the clearance: it is the rate of elimination divided by the concentration. A word on the inhibition in vivo: it is the change of the read-out against control, counted positive when it falls. What is called IC50 is the concentration needed to halve the response being measured. In general, Tmax refers to the time at which the peak concentration occurs.
